According to publication PMC2195561 (The Journal of Experimental Medicine, 1999):
No end group written: not given here.

How the values were obtained:
TAP [1] = target: T1, TAP (Homo sapiens, UniProt Q03518+Q03519); test: Direct TAP-mediated translocation of radiolabeled peptides, human TAP; type: biochemical; conditions: streptolysin O–permeabilized LCL721 cells; Con A–Sepharose recovery; Fig. 1 B
T1 sequence (Q03518 1-748): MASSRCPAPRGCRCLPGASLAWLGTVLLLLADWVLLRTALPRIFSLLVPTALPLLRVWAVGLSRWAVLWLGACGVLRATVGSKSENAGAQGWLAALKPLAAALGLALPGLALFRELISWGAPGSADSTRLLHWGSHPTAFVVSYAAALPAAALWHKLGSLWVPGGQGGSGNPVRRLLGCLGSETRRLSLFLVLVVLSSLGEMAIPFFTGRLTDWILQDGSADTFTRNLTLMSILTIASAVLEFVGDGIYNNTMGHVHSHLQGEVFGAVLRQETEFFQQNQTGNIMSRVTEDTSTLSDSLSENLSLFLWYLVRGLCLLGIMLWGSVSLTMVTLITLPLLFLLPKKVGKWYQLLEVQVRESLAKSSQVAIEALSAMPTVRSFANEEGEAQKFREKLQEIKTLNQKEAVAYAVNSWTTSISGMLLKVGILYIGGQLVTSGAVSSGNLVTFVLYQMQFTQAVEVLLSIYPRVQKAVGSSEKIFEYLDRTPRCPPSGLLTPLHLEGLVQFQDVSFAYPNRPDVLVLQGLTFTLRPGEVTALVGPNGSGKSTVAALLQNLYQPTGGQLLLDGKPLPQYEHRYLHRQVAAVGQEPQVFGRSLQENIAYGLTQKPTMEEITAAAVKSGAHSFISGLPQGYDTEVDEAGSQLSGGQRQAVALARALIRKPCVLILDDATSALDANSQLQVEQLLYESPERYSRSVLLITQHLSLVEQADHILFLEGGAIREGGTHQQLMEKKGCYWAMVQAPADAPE
T1 sequence (Q03519 1-686): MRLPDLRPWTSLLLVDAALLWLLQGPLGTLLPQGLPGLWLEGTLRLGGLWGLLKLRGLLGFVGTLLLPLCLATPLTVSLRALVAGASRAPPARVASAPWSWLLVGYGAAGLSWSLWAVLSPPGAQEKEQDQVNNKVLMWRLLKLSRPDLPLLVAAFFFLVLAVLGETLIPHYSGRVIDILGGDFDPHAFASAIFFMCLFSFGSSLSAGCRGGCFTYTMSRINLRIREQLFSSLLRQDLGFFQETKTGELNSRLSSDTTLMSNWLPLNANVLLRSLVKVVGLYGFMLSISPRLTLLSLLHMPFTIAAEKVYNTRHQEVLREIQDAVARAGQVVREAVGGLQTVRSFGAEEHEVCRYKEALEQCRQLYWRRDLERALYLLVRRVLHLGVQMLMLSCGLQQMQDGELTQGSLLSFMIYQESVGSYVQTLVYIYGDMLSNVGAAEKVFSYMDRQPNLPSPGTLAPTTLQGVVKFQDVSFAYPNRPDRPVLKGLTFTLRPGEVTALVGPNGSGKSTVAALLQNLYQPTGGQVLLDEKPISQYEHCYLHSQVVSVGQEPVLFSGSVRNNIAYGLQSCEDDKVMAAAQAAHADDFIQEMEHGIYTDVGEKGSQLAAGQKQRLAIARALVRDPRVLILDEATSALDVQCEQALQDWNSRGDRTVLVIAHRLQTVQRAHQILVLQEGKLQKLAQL
How it was run: (§1)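 Test peptides carrying an N-linked glycosylation sequon are radioiodinated (Na-125I, chloramine-T) and added to streptolysin O–permeabilized LCL721 cells. Peptide reaching the ER acquires an N-glycan and is recovered on Con A–Sepharose, given as a fraction of total input. Controls are samples run without ATP and TAP-deficient T2 cells.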

Con A = test: Con A–Sepharose recovery in the absence of ATP; type: binding; conditions: no N-linked glycan, Fig. 1 B
How it was run: as §1

TAP [2] = target: T1, TAP; test: Competition of TAP-mediated translocation of iodinated peptide 417; type: biochemical
How it was run: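 Iodinated index peptide (125I via chloramine-T) premixed with unlabelled competitor peptide, then added to streptolysin O–permeabilized human LCL721 cells for TAP-mediated transport into the ER. Translocated index peptide is given as a fraction of that recovered without competitor.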

TAP [3] = test: Direct TAP-mediated translocation of radiolabeled peptides, murine TAP; type: biochemical; conditions: data not shown

Substance | translocation by human TAP (TAP [1]) | recovery by Con A–Sepharose in the absence of ATP (Con A) | IC50 (TAP [2]) [µM] | translocation by murine TAP (TAP [3])
TVNKTES [O-β-GlcNAc]AY [417-G] | also translocated by TAP | not itself a ligand for Con A |  | 
FASGNYSAL [wt-S] |  |  | 12 | 
TVNKTERAY [compound 417, reference compound] | very efficiently translocated |  |  | very efficiently translocated
TVNKTESAY [417-S] | very efficiently translocated |  |  | very efficiently translocated
